T cruzi growth-1 = T. cruzi proliferation inhibition | T. cruzi beta-gal in NIH3T3, GalScreen luminescence, 90 h | inhibition, % at 8.34 µM | 77,000 tested, 5.9% active | AID 624255;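 active = mean inhibition above about 93%, with at least 55% of replicates each passing it, limit read from the data, passing the limit was not always enough; inconclusive = only one of those two conditions holds; inactive = neither condition holds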
IDH1 R132H inh = IDH1 R132H (human) inhibition. O75874. IDH1 R132H reductase, diaphorase/resazurin fluorescence, 60 min. inhibition, % at 10 µM. 70,000 tested, 0.18% active; in the data active = inhibition above about 34%; inconclusive = no clear call, values can overlap the other calls; inactive = below about 11%
Target sequence (O75874 whole entry R132H): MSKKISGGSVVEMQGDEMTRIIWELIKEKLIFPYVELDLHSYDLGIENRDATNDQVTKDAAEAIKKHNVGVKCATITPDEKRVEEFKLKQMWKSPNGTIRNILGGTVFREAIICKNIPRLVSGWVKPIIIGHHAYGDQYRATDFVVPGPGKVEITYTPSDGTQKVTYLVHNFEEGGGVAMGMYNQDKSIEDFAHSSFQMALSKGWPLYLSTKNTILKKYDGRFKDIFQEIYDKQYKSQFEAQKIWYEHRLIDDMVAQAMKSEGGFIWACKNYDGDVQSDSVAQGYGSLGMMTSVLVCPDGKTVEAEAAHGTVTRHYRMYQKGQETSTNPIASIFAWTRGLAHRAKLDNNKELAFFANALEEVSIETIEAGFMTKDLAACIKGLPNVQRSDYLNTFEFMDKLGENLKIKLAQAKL
GASC1 inh = inhibitors of human demethylase GASC-1 KDM4C | GST-KDM4C 2-372, H3K9me3 peptide, LANCE TR-FRET | inhibition, % at 12.5 µM | 96,000 tested, 0.15% active;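 active = mean replicate inhibition above about 25%, with at least 55% of replicates also reaching it, limit read from the data, passing the limit was not always enough; inconclusive = only one of those two conditions met; inactive = neither condition met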
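reagent = H3K9me3 peptide substrate, Fe(II), 2-oxoglutarate | system = GST-tagged GASC-1 (JMJD2C) catalytic fragment, aa 2-372 | amount = enzyme final amount 10 nM | read-out = Fall in 671/618 emission ratio as inhibition | medium = HEPES buffer, pH 7.5, plus ascorbate | schedule = 30 min reaction, 60 min detection, RT | measured by = LANCE TR-FRET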
T cruzi growth-2 = inhibitors of T. cruzi proliferation | shares compounds with T cruzi growth-1 | T. cruzi beta-gal in NIH3T3, GalScreen luminescence, 90 h | inhibition, % at 8.35 µM | 5,600 tested, 72% active | AID 651739;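 active = mean replicate inhibition above about 95% and at least 55% of replicates individually reaching it, limit read from the data; inconclusive = only one of the two criteria is met; inactive = neither criterion is met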
T cruzi growth-3 = inhibitors of T. cruzi proliferation; shares compounds with T cruzi growth-1; T. cruzi beta-gal in NIH3T3, GalScreen luminescence, 90 h; inhibition, % at 2.09 µM; 5,600 tested, 21% active; AID 651740;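 active = mean inhibition above about 95%, with at least 55% of replicates also reaching it, limit read from the data; inconclusive = meets just one of the two conditions; inactive = meets neither condition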
3T3 cytotox = cytotoxicity in mouse NIH/3T3 fibroblasts | shares compounds with T cruzi growth-1 | NIH/3T3 viability, CellTiter-Glo ATP luminescence, 90 h | cytotoxicity (signal decrease), % at 8.35 µM | 5,600 tested, 14% active | AID 651742;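 active = mean signal decrease across replicates above about 35% based on untreated-well scatter, with enough replicates individually passing, limit read from the data; inconclusive = no rule stated though some were filed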
3T3 cytotox 2 = cytotoxicity in mouse NIH/3T3 fibroblasts; shares compounds with T cruzi growth-1; inhibition, % at 24.9 µM; NIH/3T3 viability, CellTiter-Glo ATP luminescence, 90 h; 5,600 tested, 56% active;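 active = mean loss of cell viability signal at or above a set limit, and enough replicates individually reaching it; inconclusive = meets only the mean limit or only the replicate share; inactive = meets neither condition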
Hits are given with their value; 0 = inactive; ? = inconclusive; - = no result shown. The sample as a whole holds a higher share of hits than the screen did.

SMILES	T cruzi growth-1	IDH1 R132H inh	GASC1 inh	T cruzi growth-2	T cruzi growth-3	3T3 cytotox	3T3 cytotox 2
CC(C)(O)C#Cc1ccc([C@@H]2[C@@H](CO)N3CCCCN(C(=O)c4ccc(F)cc4)C[C@H]23)cc1	0	-	0	-	-	-	-
O=C(N/N=C/c1ccccc1Br)c1ccccn1	-	0	-	-	-	-	-
C[C@@H]1CCCCO[C@@H](CN(C)C(=O)Nc2ccc(C(F)(F)F)cc2)[C@@H](C)CN([C@@H](C)CO)C(=O)c2cc(N(C)C)ccc2O1	100	0	0	111	0	0	0
COc1ccc(C#Cc2ccc3c(c2)O[C@@H](CN(C)S(=O)(=O)c2ccccc2F)[C@H](C)CN([C@H](C)CO)S3(=O)=O)cc1	-	0	0	-	-	-	-
COc1ccc2c3c(n(C)c2c1)[C@H](CO)NCC31CN(S(=O)(=O)c2cccc(F)c2)C1	-	-	0	-	-	-	-
C[C@@H]1CN([C@@H](C)CO)C(=O)c2cccc(NC(=O)c3ccncc3)c2O[C@@H]1CN(C)Cc1ccccc1	0	-	0	-	-	-	-
CC(C)(C)c1ccc(S(=O)(=O)NCC(=O)Nc2cccc(Cl)c2)cc1	-	0	-	-	-	-	-
CN(CC(=O)Nc1ccccc1-c1ccccc1)S(=O)(=O)c1ccc2ccccc2c1	-	0	-	-	-	-	-
CC(C)(C)SCCNc1nc(Sc2ccc(Cl)cc2)nc(N2CCSCC2)n1	-	0	-	-	-	-	-
Cc1ccc(-n2ncc(N(C)N3CC(C)(C)C3=O)c(Cl)c2=O)cc1	-	0	-	-	-	-	-
CC(=O)N(C)C[C@H]1Oc2cc(C#Cc3ccccn3)ccc2S(=O)(=O)N([C@@H](C)CO)C[C@@H]1C	0	0	0	-	-	-	-
COC(=O)COc1cc(Cl)c(C2NC(=S)NC(c3ccccc3)=C2C(C)=O)cc1OC (configuration not stated)	-	0	-	-	-	-	-
COc1ccc(C#Cc2cnc3c(c2)C(=O)N([C@@H](C)CO)C[C@@H](C)[C@H](CN(C)CC2CCCC2)O3)cc1	111	0	-	99	0	118	104
CC(C)C(=O)Nc1ccc2c(c1)C(=O)N(C)[C@@H]1CC[C@@H](CC(=O)NCc3ccc(F)cc3)O[C@H]1CO2	0	-	0	-	-	-	-
CN(C)CC(=O)N1[C@H](C(=O)NC2CCC2)[C@@H](CO)[C@@H]2Cn3c(ccc(-c4cccc(F)c4)c3=O)[C@@H]21	0	-	0	-	-	-	-
COc1ccc(C)cc1S(=O)(=O)N1CCC(C(=O)Nc2cc([N+](=O)[O-])ccc2C)CC1	-	0	-	-	-	-	-
C[C@@H]1CCCCO[C@H](CN(C)Cc2ccc(C(F)(F)F)cc2)[C@@H](C)CN([C@H](C)CO)C(=O)c2cc(NC(=O)Nc3ccc4c(c3)OCO4)ccc2O1	0	0	0	-	-	-	-
COc1ccc(C#Cc2ccc([C@@H]3[C@@H](CO)N4CCCCN(C(=O)Nc5ccc(F)cc5)C[C@@H]34)cc2)cc1	112	-	0	102	106	0	104
Cc1cccc(S(=O)(=O)N2CCCCN3[C@H](CO)[C@H](c4ccc(-c5ccccc5)cc4)[C@@H]3C2)c1	115.8	-	-	98.1	0	0	50.7
C[C@@H]1CCCCO[C@@H](CN(C)Cc2ccc3c(c2)OCO3)[C@@H](C)CN([C@H](C)CO)C(=O)c2cc(NC(=O)Nc3cccc4ccccc34)ccc2O1	0	-	0	-	-	-	-
Cc1ccc(C(=O)O)cc1S(=O)(=O)N(C)CCO	-	0	-	-	-	-	-
C[C@@H]1CCCCO[C@@H](CN(C)Cc2ccc3c(c2)OCO3)[C@@H](C)CN([C@@H](C)CO)C(=O)c2cc(NC(=O)Nc3cccc4ccccc34)ccc2O1	?	0	0	102	106	0	0
O=C(CCCn1cc([N+](=O)[O-])cn1)Nc1cccc(C(F)(F)F)c1	-	0	-	-	-	-	-
COc1ccc(S(=O)(=O)N(C)C[C@@H]2OCCCC[C@H](C)Oc3ccc(NS(=O)(=O)c4ccc(F)cc4)cc3C(=O)N([C@@H](C)CO)C[C@@H]2C)cc1	118	-	0	108	0	0	0
COc1ccccc1S(=O)(=O)N(C)C[C@H]1Oc2cc(/C=C/c3ccccc3)ccc2S(=O)(=O)N([C@@H](C)CO)C[C@@H]1C	128	0	0	100	101	?	39
SMILES	T cruzi growth-1	IDH1 R132H inh	GASC1 inh	T cruzi growth-2	T cruzi growth-3	3T3 cytotox	3T3 cytotox 2
Cc1cc(C(=O)Nc2cccc3c2O[C@H](CN(C)Cc2ccc(C(=O)Nc4ccccc4N)cc2)[C@@H](C)CN([C@H](C)CO)C3=O)n(C)n1	0	-	0	-	-	-	-
C[C@H]1CN([C@@H](C)CO)S(=O)(=O)c2ccc(C#Cc3ccc(F)cc3)cc2O[C@@H]1CN(C)C(=O)NC1CCCC1	117	-	0	101	0	0	107
CCNC[C@H]1[C@H](c2ccc(C3=CCCCC3)cc2)[C@@H](CO)N1C(=O)NC(C)C	0	-	0	-	-	-	-
COc1ccccc1CNC(=O)C[C@H]1C[C@H]2c3cc(NC(=O)Nc4ccccc4F)ccc3O[C@H]2[C@@H](CO)O1	0	0	0	-	-	-	-
Cc1ccc(S(=O)(=O)N(C)C[C@@H]2OCCCC[C@@H](C)Oc3ccc(NS(=O)(=O)c4ccc(Cl)cc4)cc3C(=O)N([C@H](C)CO)C[C@@H]2C)cc1	0	0	0	-	-	-	-
CC(=O)Nc1ccc(NC(=O)CN(c2cccc(Br)c2)S(C)(=O)=O)cc1	-	0	-	-	-	-	-
C[C@H](CO)N1C[C@H](C)[C@@H](CN(C)CC2CCCCC2)Oc2c(NS(=O)(=O)c3cn(C)cn3)cccc2C1=O	103	-	0	0	0	0	0
CCCCn1c2ccccc2c2nnc(SCCN3CCOCC3)nc21	-	0	-	-	-	-	-
CC(C)C#Cc1ccc([C@@H]2[C@H]3CN(S(=O)(=O)Cc4ccccc4)CCCCN3[C@H]2CO)cc1	101	-	0	98	0	0	106
COc1ccccc1CNC(=O)C[C@H]1C[C@@H]2c3cc(NC(=O)Nc4ccc(C(F)(F)F)cc4)ccc3O[C@@H]2[C@@H](CO)O1	140.5	0	0	110.4	100.6	0	0
CS(=O)(=O)N(CC(=O)Nc1ccc(I)cc1)c1ccc(Cl)cc1Cl	-	0	-	-	-	-	-
COc1cccc(NC(=O)N(C)C[C@H]2Oc3cc(C#Cc4ccncc4)ccc3S(=O)(=O)N([C@H](C)CO)C[C@@H]2C)c1	0	0	0	-	-	-	-
